{"source": "ChEMBL document CHEMBL1926556", "about": "“Synthesis and biological activities of 2-[(heteroaryl)methyl]imidazolines” (Bioorg Med Chem, 2012)", "key": {"Rattus norvegicus [1]": {"test_system": "Rattus norvegicus", "test": "Anxiolytic activity in Sprague-Dawley rat assessed as loss of righting reflex at 1000 ug/kg, ip measured after 30 mins", "format": "functional, organism-based", "procedure,_shortened": "(§1)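 Male Sprague–Dawley rats (250–270 g) were handled by the experimenter one day before testing. Compound was dissolved in sterile saline and given i.p. If no loss of righting reflex occurred after 5 min, the dose was repeated, up to 2000 µg/kg cumulative. Animals were watched for righting reflex, locomotion, motor coordination and behaviour. Righting reflex was scored at 30 min.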"}, "Rattus norvegicus [2]": {"test_system": "Rattus norvegicus", "test": "Toxicity in Sprague-Dawley rat assessed as exploratory behavior at 10 to 2000 ug/kg, ip measured after 30 mins", "format": "organism-based", "settings": "in vivo, 0.5 h"}, "Rattus norvegicus [3]": {"test_system": "Rattus norvegicus", "test": "Anxiolytic activity in Sprague-Dawley rat assessed as loss of righting reflex at 500 ug/kg, ip measured after 30 mins", "format": "functional, organism-based", "procedure,_shortened": "as §1"}, "Rattus norvegicus [4]": {"test_system": "Rattus norvegicus", "test": "Toxicity in Sprague-Dawley rat assessed as reduced motor co-ordination at 10 to 2000 ug/kg, ip measured within 5 to 8 mins", "format": "organism-based", "settings": "in vivo", "procedure,_shortened": "as §1"}, "Rattus norvegicus [5]": {"test_system": "Rattus norvegicus", "test": "Anxiolytic activity in Sprague-Dawley rat assessed as loss of righting reflex at 100 ug/kg, ip measured after 30 mins", "format": "functional, organism-based", "procedure,_shortened": "as §1"}, "Rattus norvegicus [6]": {"test_system": "Rattus norvegicus", "test": "Toxicity in Sprague-Dawley rat assessed as subdued state at 10 to 2000 ug/kg, ip measured after 30 mins", "format": "organism-based", "settings": "in vivo, 0.5 h", "procedure,_shortened": "as §1"}, "Rattus norvegicus [7]": {"test_system": "Rattus norvegicus", "test": "Toxicity in Sprague-Dawley rat assessed as resistance to handling at 10 to 2000 ug/kg, ip measured after 30 mins", "format": "organism-based", "settings": "in vivo, 0.5 h", "procedure,_shortened": "as §1"}, "Rattus norvegicus [8]": {"test_system": "Rattus norvegicus", "test": "Antihypertensive activity in Wistar rat assessed as inhibition of methoxamine-induced change in heart rate at 0.1 mg/kg, iv co-administered with 10 ug/kg/min methoxamine challenge", "format": "functional, organism-based", "set-up": "dose 0.1 mg/kg", "procedure,_shortened": "(§2)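 Male Wistar rats (200–290 g) anaesthetized with i.p. thiopental 70 mg/kg, maintained by thiopental infusion, 36–37 °C. Carotid catheter for BP/HR, jugular line for infusion. Methoxamine i.v. infusion 10 or 20 µg/kg/min began 10 min before 0.1 mg/kg i.v. bolus. Readout is ΔMAP or ΔHR from time 0. Five to seven rats per group; repeated-measures ANOVA.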"}, "Rattus norvegicus [9]": {"test_system": "Rattus norvegicus", "test": "Antihypertensive activity in Wistar rat assessed as inhibition of methoxamine-induced change in heart rate at 0.1 mg/kg, iv administered 10 mins after 20 ug/kg/min methoxamine challenge", "format": "functional, organism-based", "set-up": "dose 0.1 mg/kg", "procedure,_shortened": "as §2"}, "Rattus norvegicus [10]": {"test_system": "Rattus norvegicus", "test": "Toxicity in Sprague-Dawley rat assessed as loss of spontaneous locomotory activity at 10 to 2000 ug/kg, ip measured within 5 to 8 mins", "format": "organism-based", "settings": "in vivo", "procedure,_shortened": "as §1"}, "Rattus norvegicus [11]": {"test_system": "Rattus norvegicus", "test": "Toxicity in Sprague-Dawley rat assessed as still state at 10 to 2000 ug/kg, ip measured after 30 mins", "format": "organism-based", "settings": "in vivo, 0.5 h", "procedure,_shortened": "as §1"}, "Rattus norvegicus [12]": {"test_system": "Rattus norvegicus", "test": "Antihypertensive activity in Wistar rat assessed as inhibition of methoxamine-induced change in heart rate at 0.1 mg/kg, iv administered 10 mins after methoxamine challenge", "format": "functional", "procedure,_shortened": "as §2"}, "Rattus norvegicus [13]": {"test_system": "Rattus norvegicus", "test": "Toxicity in Sprague-Dawley rat assessed as calm behavior at 10 to 2000 ug/kg, ip measured after 30 mins", "format": "organism-based", "settings": "in vivo, 0.5 h"}, "Rattus norvegicus [14]": {"test_system": "Rattus norvegicus", "test": "Antihypertensive activity in Wistar rat assessed as inhibition of methoxamine-induced change in blood pressure at 0.1 mg/kg, iv administered 10 mins after 10 ug/kg/min methoxamine challenge", "format": "functional, organism-based", "set-up": "dose 0.1 mg/kg", "procedure,_shortened": "as §2"}, "Rattus norvegicus [15]": {"test_system": "Rattus norvegicus", "test": "Antihypertensive activity in Wistar rat assessed as inhibition of methoxamine-induced change in blood pressure at 0.1 mg/kg, iv administered 10 mins after methoxamine challenge", "format": "functional", "procedure,_shortened": "as §2"}}, "note": "The source made the active and inactive calls. The calls are words filed in the database; no cut-off is given here.", "data": [{"smiles": "Cl.Clc1cccc2cnn(CC3=NCCN3)c12", "values": [{"measurement": "Activity", "setting": "Rattus norvegicus [1]", "result": "Active"}, {"measurement": "Activity", "setting": "Rattus norvegicus [2]", "result": "Non-toxic"}, {"measurement": "Activity", "setting": "Rattus norvegicus [3]", "result": "inactive"}, {"measurement": "Activity", "setting": "Rattus norvegicus [4]", "result": "Toxic"}, {"measurement": "Activity", "setting": "Rattus norvegicus [5]", "result": "inactive"}, {"measurement": "Activity", "setting": "Rattus norvegicus [6]", "result": "Non-toxic"}, {"measurement": "Activity", "setting": "Rattus norvegicus [7]", "result": "Non-toxic"}, {"measurement": "Activity", "setting": "Rattus norvegicus [8]", "result": "Active"}, {"measurement": "Activity", "setting": "Rattus norvegicus [9]", "result": "inactive"}, {"measurement": "Activity", "setting": "Rattus norvegicus [10]", "result": "Toxic"}, {"measurement": "Activity", "setting": "Rattus norvegicus [11]", "result": "Non-toxic"}, {"measurement": "Activity", "setting": "Rattus norvegicus [12]", "result": -131.8, "unit": "bpm"}, {"measurement": "Activity", "setting": "Rattus norvegicus [13]", "result": "Non-toxic"}, {"measurement": "Activity", "setting": "Rattus norvegicus [14]", "result": "inactive"}, {"measurement": "Activity", "setting": "Rattus norvegicus [15]", "result": -47.7, "unit": "mmHg"}]}]}
